Assay results: ChEMBL document CHEMBL1275459 (2008)

Columns and labels:
Klebsiella pneumoniae [1] = assay: Antimicrobial activity against ciprofloxacin-resistant Klebsiella pneumoniae isolate 779 harboring GyrA Ser83Leu, Asp78Asn, Ala171Ser and Val198Ile mutant gene by agar dilution method; format: functional
Klebsiella pneumoniae [2] = assay: microbe, parasite or virus in culture; conditions: isolate 16
Klebsiella pneumoniae [3] = assay: Antimicrobial activity against ciprofloxacin-resistant Klebsiella pneumoniae isolate 234 harboring GyrA Ser83Leu, Asp78Asn, Ala171Ser and Val198Ile mutant gene by agar dilution method; format: functional
Klebsiella pneumoniae [4] = assay: Antimicrobial activity against ciprofloxacin-susceptible Klebsiella pneumoniae isolate 517 harboring GyrA Ala171Ser, Leu187Ile and Val198Ile mutant gene by agar dilution method; format: functional
Klebsiella pneumoniae [5] = assay: Antimicrobial activity against ciprofloxacin-susceptible Klebsiella pneumoniae isolate 738 by agar dilution method; format: functional
Summary of the method: (§1)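 MIC read by agar dilution on Mueller-Hinton agar following CLSI (formerly NCCLS) recommendations. K. pneumoniae isolates were identified with the API 20E system and confirmed as nonduplicated by randomly amplified polymorphic DNA analysis.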

Klebsiella pneumoniae [6] = assay: Antimicrobial activity against ciprofloxacin-susceptible Klebsiella pneumoniae isolate 838 harboring GyrA Ser83Tyr, Ala171Ser, Leu187Ile and Val198Ile mutant gene by agar dilution method; format: functional
Klebsiella pneumoniae [7] = assay: Antimicrobial activity against ciprofloxacin-resistant Klebsiella pneumoniae isolate 149 harboring GyrA Ser83Leu, Asp78Asn, Ala171Ser and Val198Ile mutant gene by agar dilution method; format: functional
Klebsiella pneumoniae [8] = assay: Antimicrobial activity against ciprofloxacin-susceptible Klebsiella pneumoniae isolate 685 harboring GyrA Ala171Ser, Leu187Ile and Val198Ile mutant gene by agar dilution method; format: functional
Klebsiella pneumoniae [9] = assay: Antimicrobial activity against ciprofloxacin-resistant Klebsiella pneumoniae isolate 94 harboring GyrA Ser83Leu, Asp78Asn, Ala171Ser and Val198Ile mutant gene by agar dilution method; format: functional
Klebsiella pneumoniae [10] = assay: Antimicrobial activity against ciprofloxacin-susceptible Klebsiella pneumoniae isolate 577 by agar dilution method; format: functional; summary of the method: as §1
Klebsiella pneumoniae [11] = assay: Antimicrobial activity against ciprofloxacin-resistant Klebsiella pneumoniae isolate 769 harboring GyrA Ser83Ile and Gly177Arg mutant gene by agar dilution method; format: functional
Klebsiella pneumoniae [12] = assay: microbe, parasite or virus in culture; conditions: isolate 29
Klebsiella pneumoniae [13] = assay: Antimicrobial activity against ciprofloxacin-susceptible Klebsiella pneumoniae isolate 760 by agar dilution method; format: functional
Klebsiella pneumoniae [14] = assay: Antimicrobial activity against ciprofloxacin-intermediate resistant Klebsiella pneumoniae isolate 715 by agar dilution method; format: functional
Klebsiella pneumoniae [15] = assay: Antimicrobial activity against ciprofloxacin-resistant Klebsiella pneumoniae isolate 719 harboring GyrA Ser83Leu, Asp78Asn, Ala171Ser and Val198Ile mutant gene by agar dilution method; format: functional
Klebsiella pneumoniae [16] = assay: Antimicrobial activity against ciprofloxacin-susceptible Klebsiella pneumoniae isolate 49 harboring GyrA Asp87Asn, Arg154Ser and Ala171Ser mutant gene by agar dilution method; format: functional
Klebsiella pneumoniae [17] = assay: Antimicrobial activity against ciprofloxacin-resistant Klebsiella pneumoniae isolate 205 harboring GyrA Ser83Leu, Asp78Asn, Ala171Ser and Val198Ile mutant gene by agar dilution method; format: functional
Klebsiella pneumoniae [18] = assay: Antimicrobial activity against ciprofloxacin-susceptible Klebsiella pneumoniae isolate 724 harboring GyrA Ser83Ile mutant gene by agar dilution method; format: functional
Klebsiella pneumoniae [19] = assay: microbe, parasite or virus in culture; conditions: isolate 3
Klebsiella pneumoniae [20] = assay: Antimicrobial activity against ciprofloxacin-resistant Klebsiella pneumoniae isolate 836 by agar dilution method; format: functional
Klebsiella pneumoniae [21] = assay: microbe, parasite or virus in culture; conditions: isolate 19
Klebsiella pneumoniae [22] = assay: Antimicrobial activity against ciprofloxacin-resistant Klebsiella pneumoniae isolate 27 harboring GyrA Ser83Leu, Asp78Asn, Ala171Ser and Val198Ile mutant gene by agar dilution method; format: functional
Klebsiella pneumoniae [23] = assay: Antimicrobial activity against ciprofloxacin-resistant Klebsiella pneumoniae isolate 3 harboring GyrA Ser83Leu, Asp78Asn, Ala171Ser and Val198Ile mutant gene by agar dilution method; format: functional
Klebsiella pneumoniae [24] = assay: Antimicrobial activity against ciprofloxacin-susceptible Klebsiella pneumoniae isolate 182 harboring GyrA Ser83Thr and Ala171Ser mutant gene by agar dilution method; format: functional
Klebsiella pneumoniae [25] = assay: Antimicrobial activity against ciprofloxacin-susceptible Klebsiella pneumoniae isolate 212 harboring GyrA Ala171Ser, Leu187Ile and Val198Ile mutant gene by agar dilution method; format: functional
Klebsiella pneumoniae [26] = assay: Antimicrobial activity against ciprofloxacin-susceptible Klebsiella pneumoniae isolate 840 harboring GyrA Ala171Ser, Leu187Ile and Val198Ile mutant gene by agar dilution method; format: functional
Klebsiella pneumoniae [27] = assay: Antimicrobial activity against ciprofloxacin-resistant Klebsiella pneumoniae isolate 103 harboring GyrA Ser83Leu, Asp78Asn, Ala171Ser and Val198Ile mutant gene by agar dilution method; format: functional
Klebsiella pneumoniae [28] = assay: Antimicrobial activity against ciprofloxacin-intermediate resistant Klebsiella pneumoniae isolate 753 harboring GyrA Ser83Ile mutant gene by agar dilution method; format: functional
Klebsiella pneumoniae [29] = assay: Antimicrobial activity against ciprofloxacin-resistant Klebsiella pneumoniae isolate 772 harboring GyrA Ser83Ile mutant gene by agar dilution method; format: functional
Klebsiella pneumoniae [30] = assay: Antimicrobial activity against ciprofloxacin-intermediate resistant Klebsiella pneumoniae isolate 21 by agar dilution method; format: functional
Klebsiella pneumoniae [31] = assay: Antimicrobial activity against ciprofloxacin-resistant Klebsiella pneumoniae isolate 863 harboring GyrA Ser83Leu, Asp78Asn, Ala171Ser and Val198Ile mutant gene by agar dilution method; format: functional
Klebsiella pneumoniae [32] = assay: Antimicrobial activity against ciprofloxacin-resistant Klebsiella pneumoniae isolate 827 harboring GyrA Ser83Ile mutant gene by agar dilution method; format: functional
Klebsiella pneumoniae [33] = assay: microbe, parasite or virus in culture; conditions: isolate 24
Klebsiella pneumoniae [34] = assay: Antimicrobial activity against ciprofloxacin-resistant Klebsiella pneumoniae isolate 721 harboring GyrA Ala171Ser, Leu187Ile and Val198Ile mutant gene by agar dilution method; format: functional
Klebsiella pneumoniae [35] = assay: Antimicrobial activity against ciprofloxacin-resistant Klebsiella pneumoniae isolate 663 harboring GyrA Ser83Leu, Asp78Asn, Ala171Ser and Val198Ile mutant gene by agar dilution method; format: functional
Klebsiella pneumoniae [36] = assay: Antimicrobial activity against ciprofloxacin-resistant Klebsiella pneumoniae isolate 95 harboring GyrA Ser83Leu, Asp78Asn, Ala171Ser and Val198Ile mutant gene by agar dilution method; format: functional
Klebsiella pneumoniae [37] = assay: Antimicrobial activity against ciprofloxacin-susceptible Klebsiella pneumoniae isolate 737 harboring GyrA Ser83Leu and Val198Ile mutant gene by agar dilution method; format: functional
Klebsiella pneumoniae [38] = assay: Antimicrobial activity against ciprofloxacin-resistant Klebsiella pneumoniae isolate 828 harboring GyrA Ser83Ile and Gly177Arg mutant gene by agar dilution method; format: functional

Measured: MIC

O=C(O)c1cn(C2CC2)c2cc(N3CCNCC3)c(F)cc2c1=O [CIPROFLOXACIN]
0.125 µg/mL: Klebsiella pneumoniae [8] | Klebsiella pneumoniae [10]
< 0.0312 µg/mL: Klebsiella pneumoniae [4] | Klebsiella pneumoniae [13] | Klebsiella pneumoniae [18] | Klebsiella pneumoniae [24] | Klebsiella pneumoniae [25] | Klebsiella pneumoniae [37]
1 µg/mL: Klebsiella pneumoniae [5] | Klebsiella pneumoniae [6] | Klebsiella pneumoniae [26]
2 µg/mL: Klebsiella pneumoniae [14] | Klebsiella pneumoniae [28] | Klebsiella pneumoniae [30]
128 µg/mL: Klebsiella pneumoniae [31] | Klebsiella pneumoniae [36]
16 µg/mL: Klebsiella pneumoniae [3] | Klebsiella pneumoniae [12] | Klebsiella pneumoniae [19] | Klebsiella pneumoniae [23]
0.5 µg/mL: Klebsiella pneumoniae [16]
4 µg/mL: Klebsiella pneumoniae [2] | Klebsiella pneumoniae [17] | Klebsiella pneumoniae [20]
8 µg/mL: Klebsiella pneumoniae [15] | Klebsiella pneumoniae [21] | Klebsiella pneumoniae [22] | Klebsiella pneumoniae [34]
64 µg/mL: Klebsiella pneumoniae [7] | Klebsiella pneumoniae [27] | Klebsiella pneumoniae [35]
32 µg/mL: all other assays above

CCn1cc(C(=O)O)c(=O)c2ccc(C)nc21 [NALIDIXIC ACID]
256 µg/mL: Klebsiella pneumoniae [6]
16 µg/mL: Klebsiella pneumoniae [14] | Klebsiella pneumoniae [25] | Klebsiella pneumoniae [26] | Klebsiella pneumoniae [30]
4 µg/mL: Klebsiella pneumoniae [10] | Klebsiella pneumoniae [13] | Klebsiella pneumoniae [24]
8 µg/mL: Klebsiella pneumoniae [4] | Klebsiella pneumoniae [5] | Klebsiella pneumoniae [18] | Klebsiella pneumoniae [37]
not listed: Klebsiella pneumoniae [2] | Klebsiella pneumoniae [12] | Klebsiella pneumoniae [19] | Klebsiella pneumoniae [21] | Klebsiella pneumoniae [33]
> 512 µg/mL: all other assays above
